pIC50: −log10 of the molar value.
Experiments:
[1] = system: U373; test: Antiproliferative MTT assay, 2D cell culture; assay type: cell-based; conditions: Homo sapiens, U373 MG, 48 h, read-out: IC50 U373
Summary of the method: (§1)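 LN-18 and U373 cells were grown in phenol-red-free DMEM with 5% FBS and amino acids at 37 °C, 5% CO2. Cells (1 x 10³ per well) adhered 24 h, then were exposed 48 h to 0–140 µM compound, with 0.1% DMSO as vehicle. MTT (2.5 mg/mL in phenol-red-free medium) was applied 1 h at 37 °C. Plates were read at 540 nm after DMSO solubilisation and normalised to vehicle. Statistics: one-way ANOVA with Tukey.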

[2] = system: LN-18; test: Antiproliferative MTT assay, 2D cell culture; assay type: cell-based; conditions: Homo sapiens, LN-18, 48 h, read-out: IC50 LN-18
Summary of the method: as §1

[3] = system: Gli4 cells; test: MTT assay, Gli4 in differentiation medium, flat bottom plate; assay type: cell-based, human; conditions: flat bottom, 0, 1 and 10 µM, compared to G-15
Summary of the method: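 Gli4 cells (4000 per well) were seeded in differentiation medium in flat-bottom wells treated with laminin/lysine. Compound was tested at 0, 1 and 10 µM. Viability was quantified by MTT 5 days after incubation and expressed as % viability. N=5.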

[4] = Forced stability test; assay type: physicochemical; conditions: for Percentage degradation, Thermal: 50 °C; for Percentage degradation, Thermal / Percentage degradation, Acid / Percentage degradation, Basic / Percentage degradation, Luminous: 24 h; for Percentage degradation, Oxidative: H2O2 3%, 1 h; for Percentage degradation, Acid: HCl 0.1 N; for Percentage degradation, Basic: NaOH 0.1 N; for Percentage degradation, Luminous: Sunlight
Summary of the method: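 Compound stock (1 mL) was placed in a 5 mL volumetric flask for each stress. Acid and base arms used 1 mL of 0.1 N HCl or 0.1 N NaOH for 24 h, then were neutralised with the opposite reagent. Oxidative stress used 3.0% H2O2. For heat (50 °C oven, 24 h) and sunlight exposure (24 h), stock was diluted to volume in mobile phase in capped vials. Degradation was assessed chromatographically.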

[5] = system: BJ; test: MTT assay on non-cancerous control cells; assay type: cell-based; conditions: Homo sapiens, 48 h, read-out: IC50 BJ
Summary of the method: (§2)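 Non-tumour control cells were used: BJ fibroblasts in DMEM with 5% FBS, and MCF-10A in DMEM/F12 with 5% horse serum, insulin, EGF and hydrocortisone. Cells (1 x 10³ per well) adhered 24 h, then were treated 48 h with 0–140 µM compound in DMSO (0.1% vehicle control). MTT (2.5 mg/mL) was applied 1 h at 37 °C. Formazan was dissolved in DMSO, read at 540 nm and normalised to vehicle.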

[6] = system: Gli4 cells; test: 3D anti-migratory assay on aligned nanofibers; assay type: cell-based, human; conditions: 10 µM, non-cytotoxic concentration
[7] = system: glioblastoma stem cells (Gli4); test: Neurospheres formation assay; assay type: cell-based, human; conditions: proliferation medium, 0, 1 and 10 µM, 4 days
Summary of the method: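 Dissociated Gli4 cells (4000 per well) were plated in proliferation medium in round-bottom ultra-low-attachment wells pre-coated with poly-HEMA; a flat-bottom format was also run. Compound in DMSO was added to final 0, 1 and 10 µM. After 4 days, spheres were dissociated, and cells were mixed 1:1 with trypan blue and counted in a Neubauer chamber.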

[8] = system: MCF-10 A; test: MTT assay on non-cancerous control cells; assay type: cell-based; conditions: Homo sapiens, 48 h, read-out: IC50 MCF-10 A
Summary of the method: as §2

[9] = system: Gli4 cells; test: 3D antiproliferative assay on non-aligned nanofibers; assay type: cell-based, human; conditions: proliferation and differentiation mediums, 0.1, 1 and 10 µM, 4 days
[10] = system: GBM cell lines LN18 and U373; test: Antiproliferative evaluation in 2D cell culture, summary over both GBM lines; assay type: cell-based, human; conditions: data not shown; crystals at 20 µM
Summary of the method: as §1

[11] = Dissolution in culture medium during antiproliferative assay; assay type: physicochemical; conditions: 20 µM

Compound `Cc1cc2c(C(C)C)c(O)c(O)c(C=O)c2c(O)c1-c1c(C)cc2c(C(C)C)c(O)c(O)c(C=O)c2c1O` [Gossypol, reference compound] has a pIC50 [1] of 4.47 and a pIC50 [2] of 4.60.

For `Cc1ccc(S(=O)(=O)NC(=O)c2ccc3c(c2)[C@@H]2C=CC[C@@H]2[C@H](c2cc4c(cc2Br)OCO4)N3)cc1` [L-06, (3aS,4R,9bR)-4-(6-bromobenzo[d][1,3]dioxol-5-yl)-N-tosyl-3a,4,5,9b-tetrahydro-3 H-cyclopenta[c] quinoline-8-carboxamide], the “Cell viability of the NS” value [3] was “slightly decreased cell viability”, the “Percentage degradation, Thermal” value [4] was 1.36% and the “Percentage degradation, Oxidative” value [4] was 2.95%. For the same compound, the “Percentage degradation, Acid” value [4] was 7.2%, the “Percentage degradation, Basic” value [4] was 9.8% and the “Percentage degradation, Luminous” value [4] was 0.15%. For the same compound, the pIC50 [5] was 3.99, the “Reduction of migration of Gli4 cells on aligned NFS” value [6] was about 50% and the pIC50 [1] was 4.17. For the same compound, the Neurospheres formation [7] was “inhibit neurospheres formation”, the pIC50 [8] was 4.47 and the pIC50 [2] was 4.17. The “Cell proliferation of Gli4 on non-aligned nanofibers” value [9] was “non-antiproliferative activity”.

In the case of `O=C(NS(=O)(=O)c1ccc(Cl)cc1)c1ccc2c(c1)[C@@H]1C=CC[C@@H]1[C@H](c1cc3c(cc1Br)OCO3)N2` [L-37, (3aS,4R,9bR)-4-(6-bromobenzo[d][1,3]dioxol-5-yl)-N-((4-chlorophenyl)sulfonyl)-3a,4,5,9b-tetrahydro-3 H-cyclopenta[c] quinoline-8-carboxamide], the “Cell viability of the NS” value [3] was “slightly decreased cell viability”, the “Percentage degradation, Thermal” value [4] was 0.75% and the “Percentage degradation, Oxidative” value [4] was 0.5%. For the same compound, the “Percentage degradation, Acid” value [4] was 0.65%, the “Percentage degradation, Basic” value [4] was 13.6% and the “Percentage degradation, Luminous” value [4] was 3.5%. For the same compound, the pIC50 [5] was 3.96, the pIC50 [1] was 4.40 and the Neurospheres formation [7] was “inhibit neurospheres formation”. The pIC50 [8] was 4.62, the pIC50 [2] was 4.39 and the “Cell proliferation of Gli4 on non-aligned nanofibers” value [9] was “trend to decrease cell proliferation”.

For `Brc1cc2c(cc1[C@@H]1Nc3ccccc3[C@@H]3C=CC[C@@H]31)OCO2` [G15, reference compound], the “IC50 in the cells assayed” value [10] was “not able to reach IC50 values”, the Neurospheres formation [7] was “inhibit neurospheres formation” and the “Ability to dissolve into medium culture” value [11] was “formed crystals”.
